We go through twelve compounds from ChEMBL document CHEMBL1131191, “De novo design, synthesis, and biological activities of high-affinity and selective non-peptide agonists of the delta-opioid receptor” (J Med Chem, 1998).

Assay [1] concerns the target Mu-type opioid receptor (Rattus norvegicus, UniProt P33535). Description: Binding affinity was measured against Opioid receptor mu 1 using [3H]-DAMGO as radioligand.
Assay [2] has as its target Delta-type opioid receptor (Rattus norvegicus, UniProt P33533). Description: Binding affinity was measured against Opioid receptor delta 1 using [3H]p-Cl-DPDPE as radioligand.
Assay [3] has as its target Delta-type opioid receptor (Homo sapiens, UniProt P41143). Description: Binding affinity was measured against cloned human Opioid receptor delta 1 (wild-type,Wt).
Assay [4] deals with Delta-type opioid receptor (Mus musculus, UniProt P32300). Nature of the assay: Tested for electrically induced smooth muscle contractions from mouse vas deferens expressed in delta opioid receptors. The format is functional. In a few lines:
(§1)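 Electrically stimulated contractions of male Hartley guinea pig ileum longitudinal muscle–myenteric plexus (1 g tension, 0.4-ms pulses) or male ICR mouse vas deferens (0.5 g, 2.0-ms pulses, Mg-free Krebs). Baths at 37 °C, oxygenated Krebs, 0.1 Hz, supramaximal voltage. Agonist left 3 min. Percent inhibition of twitch height, IC50 from Hill fit, ≥4 tissues.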

Assay [5] concerns the target Mu-type opioid receptor (Cavia porcellus, UniProt P97266). Nature of the assay: Tested for electrically induced smooth muscle contractions from guinea pig ileum expressed in mu opioid receptors. It is filed as functional, tissue-based. The essentials:
as §1

The target in assay [6] is Opioid receptors; mu & delta (Homo sapiens) (UniProt P41143+P35372). Description: It is the ratio of EC50(mu receptor) to that of EC50 for(delta receptor). It is filed as functional.
Opioid receptors; mu & delta (Homo sapiens), sequence (P35372 whole entry, looked up): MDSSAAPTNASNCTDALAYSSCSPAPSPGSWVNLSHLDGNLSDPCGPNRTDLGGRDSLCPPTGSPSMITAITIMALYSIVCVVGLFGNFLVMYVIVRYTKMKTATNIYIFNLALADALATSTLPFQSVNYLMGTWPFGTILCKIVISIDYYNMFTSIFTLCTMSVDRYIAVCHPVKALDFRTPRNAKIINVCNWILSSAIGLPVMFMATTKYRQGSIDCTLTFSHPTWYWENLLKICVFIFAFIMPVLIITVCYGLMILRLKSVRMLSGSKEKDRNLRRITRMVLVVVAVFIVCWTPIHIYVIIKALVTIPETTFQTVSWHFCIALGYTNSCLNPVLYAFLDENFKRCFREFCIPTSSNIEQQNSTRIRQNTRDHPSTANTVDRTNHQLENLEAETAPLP
Opioid receptors; mu & delta (Homo sapiens), sequence (P41143 whole entry, looked up): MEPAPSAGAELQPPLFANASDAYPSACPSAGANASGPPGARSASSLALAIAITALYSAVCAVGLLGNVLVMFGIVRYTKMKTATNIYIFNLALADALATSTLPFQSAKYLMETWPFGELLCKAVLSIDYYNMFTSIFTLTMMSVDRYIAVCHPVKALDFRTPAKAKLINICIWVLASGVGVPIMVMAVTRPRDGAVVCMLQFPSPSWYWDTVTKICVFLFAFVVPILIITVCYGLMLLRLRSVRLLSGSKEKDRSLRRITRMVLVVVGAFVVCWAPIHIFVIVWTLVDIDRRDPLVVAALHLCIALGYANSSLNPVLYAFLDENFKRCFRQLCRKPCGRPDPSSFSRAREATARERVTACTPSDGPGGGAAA
The target of assay [7] is Mu-type opioid receptor (Cavia porcellus) (UniProt P97266). Description: Tested for electrically induced smooth muscle contractions from guinea pig ileum expressed in mu opioid receptors at 60 uM. It is filed as functional, tissue-based.
Mu-type opioid receptor (Cavia porcellus), sequence (P97266 whole entry): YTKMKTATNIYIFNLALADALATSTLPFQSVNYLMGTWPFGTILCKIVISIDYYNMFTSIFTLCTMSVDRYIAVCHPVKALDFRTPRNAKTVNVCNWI
The species named for another assay is Cavia porcellus. Nature of the assay: mu-opioid receptor antagonistic activity was measured in guinea pig ileum. It is filed as functional.

Broadly, the IC50 is the concentration needed to halve the response being measured. Higher therefore signals weaker potency. Usually EC50 stands for the concentration needed to bring the measured effect to its halfway point. A lower EC50 goes with greater potency. One may read the inhibition as the drop in the measured response relative to a control, in per cent. A lower inhibition goes with a response near the control.

Where only a bound is given, the exact number is not on record here.

Mu-type opioid receptor (Rattus norvegicus, UniProt P33535), sequence (P33535 whole entry): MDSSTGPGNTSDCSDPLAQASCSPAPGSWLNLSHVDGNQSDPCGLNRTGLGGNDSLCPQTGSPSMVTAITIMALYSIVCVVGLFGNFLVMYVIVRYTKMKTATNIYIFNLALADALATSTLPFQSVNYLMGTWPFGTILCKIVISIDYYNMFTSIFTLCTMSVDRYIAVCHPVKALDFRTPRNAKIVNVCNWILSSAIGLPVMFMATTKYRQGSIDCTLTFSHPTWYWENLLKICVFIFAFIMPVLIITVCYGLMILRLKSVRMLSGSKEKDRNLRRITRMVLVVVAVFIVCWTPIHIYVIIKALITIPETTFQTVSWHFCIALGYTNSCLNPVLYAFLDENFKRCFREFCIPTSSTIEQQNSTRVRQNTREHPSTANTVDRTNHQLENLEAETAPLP
Mu-type opioid receptor (Cavia porcellus, UniProt P97266), sequence (P97266 whole entry): as the sequence (P97266 whole entry) above
Delta-type opioid receptor (Mus musculus, UniProt P32300), sequence (P32300 whole entry): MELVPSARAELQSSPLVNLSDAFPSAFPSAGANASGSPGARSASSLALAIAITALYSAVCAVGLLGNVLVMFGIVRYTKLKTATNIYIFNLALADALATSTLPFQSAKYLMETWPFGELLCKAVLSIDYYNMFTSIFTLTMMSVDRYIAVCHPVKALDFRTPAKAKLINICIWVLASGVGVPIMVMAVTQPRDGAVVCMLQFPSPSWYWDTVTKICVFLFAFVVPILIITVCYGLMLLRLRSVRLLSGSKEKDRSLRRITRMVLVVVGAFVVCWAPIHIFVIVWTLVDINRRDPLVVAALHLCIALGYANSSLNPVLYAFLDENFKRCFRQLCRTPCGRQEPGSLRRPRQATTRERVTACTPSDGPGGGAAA
Delta-type opioid receptor (Rattus norvegicus, UniProt P33533), sequence (P33533 whole entry): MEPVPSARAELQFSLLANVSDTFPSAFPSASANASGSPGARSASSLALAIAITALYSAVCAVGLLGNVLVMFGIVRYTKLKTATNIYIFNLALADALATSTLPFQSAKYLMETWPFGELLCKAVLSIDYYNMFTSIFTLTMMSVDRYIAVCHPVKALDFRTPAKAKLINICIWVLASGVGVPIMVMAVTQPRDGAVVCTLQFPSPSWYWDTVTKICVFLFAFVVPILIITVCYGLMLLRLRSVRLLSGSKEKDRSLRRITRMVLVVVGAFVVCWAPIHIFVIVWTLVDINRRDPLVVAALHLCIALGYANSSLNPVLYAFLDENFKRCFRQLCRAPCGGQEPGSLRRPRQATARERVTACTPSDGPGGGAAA
Delta-type opioid receptor (Homo sapiens, UniProt P41143), sequence (P41143 whole entry): as the sequence (P41143 whole entry, looked up) above

In the case of `CC(C)CC(c1cccc(O)c1)N1CCN(Cc2ccccc2)CC1` (centres undefined), the half-maximal inhibitory concentration (IC50) is 2100 nM at Mu-type opioid receptor [1] and 420 nM in assay [2].
On to `C=CCN1C[C@H](C)N([C@H](c2ccc(C(=O)N(CC)CC)cc2)c2cccc(O)c2)C[C@H]1C`, for which, in assay [2], the half-maximal inhibitory concentration (IC50) amounted to 0.31 nM.
As for `COc1cccc(C(c2ccc(C(C)(C)C)cc2)N2CCN(Cc3ccccc3)CC2)c1` (centres undefined), the concentration for half-maximal inhibition (IC50) at Mu-type opioid receptor [1] was greater than 8000 nM; in assay [2] it was 1800 nM.
In turn, `C=CCN1C[C@H](C)N([C@H](c2ccc(C(=O)N(CC)CC)cc2)c2cccc(OC)c2)C[C@H]1C` [SNC-80] yielded a half-maximal inhibitory concentration (IC50) at Mu-type opioid receptor [1] of 2500 nM.
`Oc1cccc(CN2CCN(Cc3ccccc3)CC2)c1` showed an IC50 in assay [2] of 6400 nM.
With `CC(C)(C)c1ccc(C(c2cccc(O)c2)N2CCN(Cc3ccccc3)CC2)cc1` (stereo in doubt), the half-inhibitory concentration (IC50) in assay [3] is 5.51 nM. Moreover, the EC50 in assay [4] was 85 nM; at Mu-type opioid receptor [5], 39000 nM.
On to `Oc1cccc(C(c2ccccc2)N2CCN(Cc3ccccc3)CC2)c1` (centres undefined), for which the half-maximal inhibitory concentration (IC50) came to 500 nM at Mu-type opioid receptor [1] and 34 nM in assay [2]. The EC50 in assay [4] was determined as 174 nM; at Mu-type opioid receptor [5], 1250 nM. Besides, the Selectivity in assay [6] was 7.1.
`CC(C)(C)c1ccc(C(c2cccc(O)c2)N2CCN(Cc3ccccc3)CC2)cc1` (single isomer, unassigned; (-)): the EC50 in assay [4] was found to be 360 nM; at Mu-type opioid receptor [5], 7600 nM.
For `CC(c1cccc(O)c1)N1CCN(Cc2ccccc2)CC1` (centres undefined), the IC50 on Mu-type opioid receptor [1] was found to be 780 nM; in assay [2], 610 nM.
Take `Cc1cc(O)cc(C)c1[C@@H](C)[C@H](N)C(=O)N[C@H]1C(=O)NCC(=O)N[C@@H](Cc2ccccc2)C(=O)N[C@@H](C(=O)O)C(C)(C)SSC1(C)C`: the IC50 on Mu-type opioid receptor [1] was 4300 nM; in assay [2], 5 nM; in the assay filed under Cavia porcellus, 5000 nM. Besides, the EC50 in assay [4] turned out to be 1.8 nM. In assay [7], this compound returned an inhibition of 0%. In addition, in assay [6], the Selectivity was greater than 33000.
Take `Oc1cccc(C(c2ccc(-c3ccccc3)cc2)N2CCN(Cc3ccccc3)CC2)c1` (centres undefined): the IC50 amounted to 27000 nM at Mu-type opioid receptor [1] and 31 nM in assay [2].
`CC(C)(C)c1ccc(C(c2cccc(O)c2)N2CCN(Cc3ccccc3)CC2)cc1` (single isomer, unassigned; (+)): the EC50 amounted to 210 nM in assay [4] and 3000 nM on Mu-type opioid receptor [5].
